Converted amounts (≈) assume the structure as drawn.
System: Streptococcus agalactiae
Assay: Antimicrobial activity against penicillin-resistant Streptococcus agalactiae B503 by agar dilution method
Format: functional
Procedure, shortened: (§1)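 Agar dilution MICs run per the CLSI recommendation. S. pneumoniae ATCC 49619 was included as the quality control strain. β-lactams tested were penicillin G, penicillin V, ampicillin, oxacillin, cefazolin, cefepime, cefotaxime, ceftizoxime and meropenem. Test strains were S. agalactiae clinical sputum isolates and ATCC strains BAA-611 and 12403.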

Structure (SMILES)	MIC
CO/N=C(\C(=O)N[C@@H]1C(=O)N2C(C(=O)O)=C(COC(C)=O)CS[C@H]12)c1csc(N)n1 [CEFOTAXIME]	0.25 µg/mL (≈ 0.549 µM)
Cc1onc(-c2ccccc2)c1C(=O)N[C@@H]1C(=O)N2[C@@H]1SC(C)(C)[C@@H]2C(=O)O [OXACILLIN]	2 µg/mL (≈ 4.98 µM)

System: Streptococcus pneumoniae
Assay: Antimicrobial activity against Streptococcus pneumoniae ATCC 49619 by agar dilution method
Format: functional
Procedure, shortened: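 MIC by agar dilution per CLSI recommendations. The strain is a penicillin-susceptible S. pneumoniae quality-control strain, run alongside the clinical GBS isolates. β-lactams tested were penicillin G, penicillin V, ampicillin, oxacillin, cefazolin, cefepime, cefotaxime, ceftizoxime and meropenem.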

Structure (SMILES)	MIC
CO/N=C(\C(=O)N[C@@H]1C(=O)N2C(C(=O)O)=C(COC(C)=O)CS[C@H]12)c1csc(N)n1 [CEFOTAXIME]	0.03 µg/mL (≈ 0.0659 µM)
Cc1onc(-c2ccccc2)c1C(=O)N[C@@H]1C(=O)N2[C@@H]1SC(C)(C)[C@@H]2C(=O)O [OXACILLIN]	1 µg/mL (≈ 2.49 µM)

System: Streptococcus agalactiae
Assay: Antimicrobial activity against penicillin-resistant Streptococcus agalactiae B10 by agar dilution method
Format: functional
Procedure, shortened: as §1

Structure (SMILES)	MIC
CO/N=C(\C(=O)N[C@@H]1C(=O)N2C(C(=O)O)=C(COC(C)=O)CS[C@H]12)c1csc(N)n1 [CEFOTAXIME]	0.5 µg/mL (≈ 1.1 µM)
Cc1onc(-c2ccccc2)c1C(=O)N[C@@H]1C(=O)N2[C@@H]1SC(C)(C)[C@@H]2C(=O)O [OXACILLIN]	4 µg/mL (≈ 9.96 µM)

System: Streptococcus agalactiae
Assay: Antimicrobial activity against penicillin-resistant Streptococcus agalactiae ATCC BAA-611 harboring PBP-2X V405A mutant gene by agar dilution method
Format: functional
Procedure, shortened: as §1

Structure (SMILES)	MIC
CO/N=C(\C(=O)N[C@@H]1C(=O)N2C(C(=O)O)=C(COC(C)=O)CS[C@H]12)c1csc(N)n1 [CEFOTAXIME]	0.12 µg/mL (≈ 0.263 µM)
Cc1onc(-c2ccccc2)c1C(=O)N[C@@H]1C(=O)N2[C@@H]1SC(C)(C)[C@@H]2C(=O)O [OXACILLIN]	2 µg/mL (≈ 4.98 µM)

System: Streptococcus agalactiae
Assay: Antimicrobial activity against penicillin-resistant Streptococcus agalactiae B6 by agar dilution method
Format: functional
Procedure, shortened: as §1

Structure (SMILES)	MIC
CO/N=C(\C(=O)N[C@@H]1C(=O)N2C(C(=O)O)=C(COC(C)=O)CS[C@H]12)c1csc(N)n1 [CEFOTAXIME]	1 µg/mL (≈ 2.2 µM)
Cc1onc(-c2ccccc2)c1C(=O)N[C@@H]1C(=O)N2[C@@H]1SC(C)(C)[C@@H]2C(=O)O [OXACILLIN]	4 µg/mL (≈ 9.96 µM)

System: Streptococcus agalactiae
Assay: Antimicrobial activity against penicillin-resistant Streptococcus agalactiae B514 by agar dilution method
Format: functional
Procedure, shortened: as §1

Structure (SMILES)	MIC
CO/N=C(\C(=O)N[C@@H]1C(=O)N2C(C(=O)O)=C(COC(C)=O)CS[C@H]12)c1csc(N)n1 [CEFOTAXIME]	0.25 µg/mL (≈ 0.549 µM)
Cc1onc(-c2ccccc2)c1C(=O)N[C@@H]1C(=O)N2[C@@H]1SC(C)(C)[C@@H]2C(=O)O [OXACILLIN]	4 µg/mL (≈ 9.96 µM)

System: Streptococcus agalactiae
Assay: Antimicrobial activity against penicillin-resistant Streptococcus agalactiae B68 by agar dilution method
Format: functional
Procedure, shortened: as §1

Structure (SMILES)	MIC
CO/N=C(\C(=O)N[C@@H]1C(=O)N2C(C(=O)O)=C(COC(C)=O)CS[C@H]12)c1csc(N)n1 [CEFOTAXIME]	0.25 µg/mL (≈ 0.549 µM)
Cc1onc(-c2ccccc2)c1C(=O)N[C@@H]1C(=O)N2[C@@H]1SC(C)(C)[C@@H]2C(=O)O [OXACILLIN]	4 µg/mL (≈ 9.96 µM)

System: Streptococcus agalactiae
Assay: Antimicrobial activity against penicillin-resistant Streptococcus agalactiae B7 by agar dilution method
Format: functional
Procedure, shortened: as §1

Structure (SMILES)	MIC
CO/N=C(\C(=O)N[C@@H]1C(=O)N2C(C(=O)O)=C(COC(C)=O)CS[C@H]12)c1csc(N)n1 [CEFOTAXIME]	0.12 µg/mL (≈ 0.263 µM)
Cc1onc(-c2ccccc2)c1C(=O)N[C@@H]1C(=O)N2[C@@H]1SC(C)(C)[C@@H]2C(=O)O [OXACILLIN]	2 µg/mL (≈ 4.98 µM)

System: Streptococcus agalactiae
Assay: Antimicrobial activity against penicillin-resistant Streptococcus agalactiae B12 by agar dilution method
Format: functional
Procedure, shortened: as §1

Structure (SMILES)	MIC
CO/N=C(\C(=O)N[C@@H]1C(=O)N2C(C(=O)O)=C(COC(C)=O)CS[C@H]12)c1csc(N)n1 [CEFOTAXIME]	0.5 µg/mL (≈ 1.1 µM)
Cc1onc(-c2ccccc2)c1C(=O)N[C@@H]1C(=O)N2[C@@H]1SC(C)(C)[C@@H]2C(=O)O [OXACILLIN]	4 µg/mL (≈ 9.96 µM)

System: Streptococcus agalactiae
Assay: Antimicrobial activity against penicillin-resistant Streptococcus agalactiae B502 by agar dilution method
Format: functional
Procedure, shortened: as §1

Structure (SMILES)	MIC
CO/N=C(\C(=O)N[C@@H]1C(=O)N2C(C(=O)O)=C(COC(C)=O)CS[C@H]12)c1csc(N)n1 [CEFOTAXIME]	0.25 µg/mL (≈ 0.549 µM)
Cc1onc(-c2ccccc2)c1C(=O)N[C@@H]1C(=O)N2[C@@H]1SC(C)(C)[C@@H]2C(=O)O [OXACILLIN]	4 µg/mL (≈ 9.96 µM)

System: Streptococcus agalactiae
Assay: Antimicrobial activity against penicillin-resistant Streptococcus agalactiae B60 by agar dilution method
Format: functional
Procedure, shortened: as §1

Structure (SMILES)	MIC
CO/N=C(\C(=O)N[C@@H]1C(=O)N2C(C(=O)O)=C(COC(C)=O)CS[C@H]12)c1csc(N)n1 [CEFOTAXIME]	0.25 µg/mL (≈ 0.549 µM)
Cc1onc(-c2ccccc2)c1C(=O)N[C@@H]1C(=O)N2[C@@H]1SC(C)(C)[C@@H]2C(=O)O [OXACILLIN]	4 µg/mL (≈ 9.96 µM)

System: Streptococcus agalactiae
Assay: Antimicrobial activity against penicillin-resistant Streptococcus agalactiae B40 by agar dilution method
Format: functional
Procedure, shortened: as §1

Structure (SMILES)	MIC
CO/N=C(\C(=O)N[C@@H]1C(=O)N2C(C(=O)O)=C(COC(C)=O)CS[C@H]12)c1csc(N)n1 [CEFOTAXIME]	0.5 µg/mL (≈ 1.1 µM)
Cc1onc(-c2ccccc2)c1C(=O)N[C@@H]1C(=O)N2[C@@H]1SC(C)(C)[C@@H]2C(=O)O [OXACILLIN]	8 µg/mL (≈ 19.9 µM)

System: Streptococcus agalactiae
Assay: Antimicrobial activity against penicillin-susceptible Streptococcus agalactiae ATCC 12403 by agar dilution method

Structure (SMILES)	MIC
CO/N=C(\C(=O)N[C@@H]1C(=O)N2C(C(=O)O)=C(COC(C)=O)CS[C@H]12)c1csc(N)n1 [CEFOTAXIME]	0.06 µg/mL (≈ 0.132 µM)
Cc1onc(-c2ccccc2)c1C(=O)N[C@@H]1C(=O)N2[C@@H]1SC(C)(C)[C@@H]2C(=O)O [OXACILLIN]	0.25 µg/mL (≈ 0.623 µM)

System: Streptococcus agalactiae
Assay: Antimicrobial activity against penicillin-resistant Streptococcus agalactiae B513 by agar dilution method
Format: functional
Procedure, shortened: as §1

Structure (SMILES)	MIC
CO/N=C(\C(=O)N[C@@H]1C(=O)N2C(C(=O)O)=C(COC(C)=O)CS[C@H]12)c1csc(N)n1 [CEFOTAXIME]	1 µg/mL (≈ 2.2 µM)
Cc1onc(-c2ccccc2)c1C(=O)N[C@@H]1C(=O)N2[C@@H]1SC(C)(C)[C@@H]2C(=O)O [OXACILLIN]	8 µg/mL (≈ 19.9 µM)

System: Streptococcus agalactiae
Assay: Antimicrobial activity against penicillin-susceptible Streptococcus agalactiae ATCC BAA-611 by agar dilution method

Structure (SMILES)	MIC
CO/N=C(\C(=O)N[C@@H]1C(=O)N2C(C(=O)O)=C(COC(C)=O)CS[C@H]12)c1csc(N)n1 [CEFOTAXIME]	0.06 µg/mL (≈ 0.132 µM)
Cc1onc(-c2ccccc2)c1C(=O)N[C@@H]1C(=O)N2[C@@H]1SC(C)(C)[C@@H]2C(=O)O [OXACILLIN]	0.25 µg/mL (≈ 0.623 µM)

System: Streptococcus agalactiae
Assay: Antimicrobial activity against penicillin-resistant Streptococcus agalactiae B516 by agar dilution method
Format: functional
Procedure, shortened: as §1

Structure (SMILES)	MIC
CO/N=C(\C(=O)N[C@@H]1C(=O)N2C(C(=O)O)=C(COC(C)=O)CS[C@H]12)c1csc(N)n1 [CEFOTAXIME]	0.25 µg/mL (≈ 0.549 µM)
Cc1onc(-c2ccccc2)c1C(=O)N[C@@H]1C(=O)N2[C@@H]1SC(C)(C)[C@@H]2C(=O)O [OXACILLIN]	4 µg/mL (≈ 9.96 µM)

System: Streptococcus agalactiae
Assay: Antimicrobial activity against penicillin-resistant Streptococcus agalactiae B8 by agar dilution method
Format: functional
Procedure, shortened: as §1

Structure (SMILES)	MIC
CO/N=C(\C(=O)N[C@@H]1C(=O)N2C(C(=O)O)=C(COC(C)=O)CS[C@H]12)c1csc(N)n1 [CEFOTAXIME]	0.25 µg/mL (≈ 0.549 µM)
Cc1onc(-c2ccccc2)c1C(=O)N[C@@H]1C(=O)N2[C@@H]1SC(C)(C)[C@@H]2C(=O)O [OXACILLIN]	4 µg/mL (≈ 9.96 µM)

System: Streptococcus agalactiae
Assay: Antimicrobial activity against penicillin-resistant Streptococcus agalactiae ATCC BAA-611 harboring PBP-2X Q557E mutant gene by agar dilution method
Format: functional
Procedure, shortened: as §1

Structure (SMILES)	MIC
CO/N=C(\C(=O)N[C@@H]1C(=O)N2C(C(=O)O)=C(COC(C)=O)CS[C@H]12)c1csc(N)n1 [CEFOTAXIME]	0.5 µg/mL (≈ 1.1 µM)
Cc1onc(-c2ccccc2)c1C(=O)N[C@@H]1C(=O)N2[C@@H]1SC(C)(C)[C@@H]2C(=O)O [OXACILLIN]	4 µg/mL (≈ 9.96 µM)

System: Streptococcus agalactiae
Assay: Antimicrobial activity against penicillin-resistant Streptococcus agalactiae B1 by agar dilution method
Format: functional
Procedure, shortened: as §1

Structure (SMILES)	MIC
CO/N=C(\C(=O)N[C@@H]1C(=O)N2C(C(=O)O)=C(COC(C)=O)CS[C@H]12)c1csc(N)n1 [CEFOTAXIME]	2 µg/mL (≈ 4.39 µM)
Cc1onc(-c2ccccc2)c1C(=O)N[C@@H]1C(=O)N2[C@@H]1SC(C)(C)[C@@H]2C(=O)O [OXACILLIN]	4 µg/mL (≈ 9.96 µM)

From ChEMBL document CHEMBL1275458, “First molecular characterization of group B streptococci with reduced penicillin susceptibility” (2008)
